Source: ChEMBL document CHEMBL1124216, “A novel class of potential central nervous system agents. 3-Phenyl-2-(1-piperazinyl)-5H-1-benzazepines” (1988)

How the values were obtained:
Assay type in all cases: functional
[1] = test system: Mus musculus; test: Antimaximal electroshock seizure (MES) activity in mice after peroral administration of 10 mg/kg of compound; 0/5; conditions: route oral
[2] = test system: Mus musculus; test: Antipentylene tetrazole activity was determined in mice when administered perorally; conditions: po
Summary of the method: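 Groups of five male Std-ddY mice received compound orally in 0.5% tragacanth, then pentylenetetrazole 175 mg/kg ip. Blockade of the tonic extensor component scored as anticonvulsant. ED50 was the dose protecting 50% of animals (Litchfield-Wilcoxon).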

[3] = test system: Mus musculus; test: Antimaximal electroshock seizure (MES) activity in mice after peroral administration of 100 mg/kg of compound; 4/5; conditions: route oral
[4] = test system: Mus musculus; test: Antimaximal electroshock seizure activity was determined in mice when administered perorally; conditions: po
[5] = test system: Mus musculus; test: Antiexploratory activity (EXPL) of mice determined by an antimex activity meter,100 mg/kg of dose was administered perorally; No inhibition
[6] = test system: Mus musculus; test: Antitremorine activity(TRM) of mice after peroral administration of 10 mg/kg of compound; No inhibition; conditions: route oral
[7] = test system: Mus musculus; test: Antitremorine activity(TRM) of mice after peroral administration of 100 mg/kg of compound; conditions: route oral
[8] = test system: Mus musculus; test: Antireserpine activity (RES) of mice after peroral administration of 100 mg/kg of compound; No inhibition; conditions: route oral
[9] = test system: Mus musculus; test: Antimaximal electroshock seizure (MES) activity in mice after peroral administration of 100 mg/kg of compound; 5/5; conditions: route oral
[10] = test system: Mus musculus; test: Antiexploratory activity (EXPL) of mice determined by an antimex activity meter,100 mg/kg of dose was administered perorally
[11] = test system: Mus musculus; test: Antitremorine activity(TRM) of mice after peroral administration of 100 mg/kg of compound; Moderate inhibition (51-71%); conditions: route oral
[12] = test system: Canis familiaris; test: Inhibition of apomorphine induced emesis in dogs at 1 mg/kg of dose.; conditions: Canis lupus familiaris
Summary of the method: (§1)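 Beagle dogs (10-15 kg), groups of three, given compound po in a gelatin capsule; 2 h later apomorphine hydrochloride 0.3 mg/kg sc. Vomiting counted for 1 h; mean inhibition as percent of control. ED50 is the dose giving 50% inhibition of emesis, by Litchfield-Wilcoxon.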

[13] = test system: Canis familiaris; test: Inhibition of apomorphine induced emesis in dogs when administered perorally; conditions: Canis lupus familiaris, po; summary of the method: as §1
[14] = test system: Mus musculus; test: 3,4 -Dihydroxy phenylacetic acid (DOPAC) levels in mouse brain at 10 mg/kg dose.
Summary of the method: (§2)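 Male Std-ddY mice, 20-25 g, dosed orally with compound in 0.5% aqueous tragacanth. DOPAC was measured fluorometrically after purification by column chromatography on Sephadex G-10 and QAE-Sephadex. Brains from five mice per compound were pooled for each determination.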

[15] = test system: Mus musculus; test: 3,4 -Dihydroxy phenylacetic acid (DOPAC) levels in mouse brain at 50 mg/kg dose.; summary of the method: as §2
[16] = test system: Mus musculus; test: Inhibition of conditioned avoidance response in mice when administered perorally; conditions: po
Summary of the method: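 One-way active avoidance in male Std-ddY mice in a dark/light two-compartment box. Mice trained to move to the lit side on a warning stimulus to escape floor shock; groups of 10 avoiding at >80% in 10 trials. Compound po in 0.5% tragacanth. ED50 is the dose halving avoidance rate (Litchfield-Wilcoxon).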

[17] = test system: Mus musculus; test: Concentration of compound that causes catalepsy in the mice when administered perorally; conditions: po
Summary of the method: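 Male Std-ddY mice were dosed orally, vehicle 0.5% aqueous tragacanth. At 2 h, forepaws were placed on a rod 4.5 cm high. Failure to remove the paws within 30 s in three successive trials was scored cataleptic. ED50 was the dose giving catalepsy in 50% of mice (Litchfield-Wilcoxon).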

[18] = test system: Mus musculus; test: Concentration of compound that causes ptosis in the mice when administered perorally; conditions: po
Summary of the method: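 Five male Std-ddY mice per group were dosed orally in 0.5% aqueous tragacanth. At 2 h, eyelid closure was scored macroscopically (8 open to 0 fully closed). Group mean scores formed a dose-response curve. ED50 was the dose reducing the mean score to 50%.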

[19] = test system: Mus musculus; test: The homovanillic acid (HVA) levels in mouse brain at 10 mg/kg of dose.
Summary of the method: (§3)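 Mice dosed orally in 0.5% aqueous tragacanth; brains of five mice per compound pooled. Homovanillic acid measured in brain extracts and reported as brain level.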

[20] = test system: Mus musculus; test: The homovanillic acid (HVA) levels in mouse brain at 50 mg/kg of dose.; summary of the method: as §3
[21] = test system: Mus musculus; test: Antiexploratory activity (EXPL) of mice determined by an antimex activity meter, 10 mg/kg of dose was administered perorally; Slight inhibition (31-50%); conditions: route oral
[22] = test system: Mus musculus; test: Exploratory activity of mice determined by an antimex activity meter, 10 mg/kg of dose was administered perorally; conditions: route oral
[23] = test system: Mus musculus; test: Exploratory activity of mice determined by an antimex activity meter, 50 mg/kg of dose was administered perorally; conditions: Mus musculus, po
Summary of the method: (§4)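 Male Std-ddY mice (20-25 g), five per dose; compound in 0.5% aqueous tragacanth given orally. Two hours later each mouse placed in an Animex activity meter cage and locomotor activity counted for 3 min. Mean suppression expressed as percent inhibition of control; ED50 by Litchfield-Wilcoxon.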

[24] = test system: Mus musculus; test: Antireserpine activity (RES) of mice after peroral administration of 50 mg/kg of compound; No inhibition; conditions: route oral
[25] = test system: Mus musculus; test: Exploratory activity of mice determined by an antimex activity meter, when administered perorally; conditions: po; summary of the method: as §4
[26] = test system: Mus musculus; test: Antiexploratory activity (EXPL) of mice determined by an antimex activity meter, 50 mg/kg of dose was administered perorally; potent inhibition; conditions: route oral
[27] = test system: Rattus norvegicus; test: Inhibition of self-stimulation response in rats when administered perorally.; conditions: po
Summary of the method: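 Male Wistar HLA rats (300-400 g) with chronic electrodes in the lateral posterior hypothalamus, lever-pressing steadily at 50-100/min. Self-stimulation counted for 10 min before and 2 h after oral dosing. ED50 is the dose causing ≥50% rate inhibition in half the rats (Litchfield-Wilcoxon).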

[28] = test system: Mus musculus; test: Antimaximal electroshock seizure (MES) activity in mice after peroral administration of 100 mg/kg of compound; 0/5; conditions: route oral
[29] = test system: Mus musculus; test: Antiexploratory activity (EXPL) of mice determined by an antimex activity meter, 100 mg/kg of dose was administered perorally; conditions: route oral
[30] = test system: Mus musculus; test: Antitremorine activity(TRM) of mice after peroral administration of 100 mg/kg of compound; No inhibition; conditions: route oral

Question: With CCN1CCN(C2=Nc3ccc(C)cc3CC=C2c2ccccc2)CC1.Cl.Cl as the compound, how does the Activity [1] read?
Answer: 0

Question: And the ED50 [2]?
Answer: 32.3 mg/kg

Question: And the Activity [3]?
Answer: 4

Question: And the ED50 [4]?
Answer: 70.2 mg/kg

Question: What about the Inhibition [5] of the same compound?
Answer: <30%

Question: What about the inhibition in vivo at 10 mg/kg [6] of the same compound?
Answer: < 30%

Question: And the inhibition in vivo at 100 mg/kg [7]?
Answer: > 71%

Question: What about the inhibition in vivo at 100 mg/kg [8] of the same compound?
Answer: < 30%

Question: For CCc1ccc2c(c1)CC=C(c1ccccc1)C(N1CCN(CCO)CC1)=N2.Cl.Cl, which Activity [1] is on record?
Answer: 0

Question: And the Activity [9]?
Answer: 5

Question: And the Inhibition [10]?
Answer: <30%

Question: What about the inhibition in vivo at 100 mg/kg [11] of the same compound?
Answer: 51%

Question: What about the inhibition in vivo at 100 mg/kg [8] of the same compound?
Answer: < 30%

Question: CN1CCN(C2=Nc3ccccc3CC=C2c2ccc(F)cc2)CC1.Cl.Cl was tested. Which inhibition in vivo at 1 mg/kg [12] did it give?
Answer: 100%

Question: And the ED50 [13]?
Answer: 0.28 mg/kg

Question: And the Control [14]?
Answer: 188%

Question: And the Control [15]?
Answer: 306%

Question: What about the ED50 [16] of the same compound?
Answer: 14.6 mg/kg

Question: What about the ED50 [17] of the same compound?
Answer: 21.5 mg/kg

Question: And the ED50 [18]?
Answer: 61 mg/kg

Question: And the Control [19]?
Answer: 197%

Question: And the Control [20]?
Answer: 400%

Question: And the inhibition in vivo at 10 mg/kg [21]?
Answer: 31%

Question: And the inhibition in vivo at 10 mg/kg [22]?
Answer: 43.3%

Question: And the inhibition in vivo at 50 mg/kg [23]?
Answer: 79.3%

Question: And the inhibition in vivo at 50 mg/kg [24]?
Answer: < 30%

Question: What about the ED50 [25] of the same compound?
Answer: 8.15 mg/kg

Question: And the inhibition in vivo at 50 mg/kg [26]?
Answer: > 70%

Question: What about the ED50 [27] of the same compound?
Answer: 4.05 mg/kg

Question: How did the Activity [28] turn out when Cl.Cl.OCCN1CCN(C2=Nc3ccc(F)cc3CC=C2c2ccccc2)CC1 was run?
Answer: 0

Question: And the ED50 [2]?
Answer: > 500 mg/kg

Question: And the ED50 [4]?
Answer: > 500 mg/kg

Question: What about the inhibition in vivo at 100 mg/kg [29] of the same compound?
Answer: > 71%

Question: And the inhibition in vivo at 100 mg/kg [30]?
Answer: < 30%

Question: What about the inhibition in vivo at 100 mg/kg [8] of the same compound?
Answer: < 30%
